pEC50, pIC50: −log10 of the molar value. ≈ marks a conversion by molar mass, not a printed value.
Experiments:
[1] = Tmax in nude rat xenografted with human Calu6 cells harboring KRAS Q61K mutant at 75 mg/kg, po administered daily for 18 days starting from day 13 post tumor implantation and measured on day 31; format: ADME, organism-based; conditions: in vivo
Procedure, shortened: (§1)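 Calu-6 xenograft nude rats were dosed orally once daily at 15, 35, 75 or 150 mg/kg from day 13 after implantation to day 31. Plasma was collected after the last dose on day 31, drug concentrations were measured, and PK parameters including AUC were calculated for each dose.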

[2] = Clearance in dog at 0.2 mg/kg, iv or 0.4 mg/kg, po; format: ADME, organism-based, Canis lupus familiaris; conditions: in vivo
[3] = target: Voltage-gated inwardly rectifying potassium channel KCNH2 (Homo sapiens, UniProt Q12809); experiment: Inhibition of human ERG by patch clamp method
Voltage-gated inwardly rectifying potassium channel KCNH2, sequence (Q12809 whole entry): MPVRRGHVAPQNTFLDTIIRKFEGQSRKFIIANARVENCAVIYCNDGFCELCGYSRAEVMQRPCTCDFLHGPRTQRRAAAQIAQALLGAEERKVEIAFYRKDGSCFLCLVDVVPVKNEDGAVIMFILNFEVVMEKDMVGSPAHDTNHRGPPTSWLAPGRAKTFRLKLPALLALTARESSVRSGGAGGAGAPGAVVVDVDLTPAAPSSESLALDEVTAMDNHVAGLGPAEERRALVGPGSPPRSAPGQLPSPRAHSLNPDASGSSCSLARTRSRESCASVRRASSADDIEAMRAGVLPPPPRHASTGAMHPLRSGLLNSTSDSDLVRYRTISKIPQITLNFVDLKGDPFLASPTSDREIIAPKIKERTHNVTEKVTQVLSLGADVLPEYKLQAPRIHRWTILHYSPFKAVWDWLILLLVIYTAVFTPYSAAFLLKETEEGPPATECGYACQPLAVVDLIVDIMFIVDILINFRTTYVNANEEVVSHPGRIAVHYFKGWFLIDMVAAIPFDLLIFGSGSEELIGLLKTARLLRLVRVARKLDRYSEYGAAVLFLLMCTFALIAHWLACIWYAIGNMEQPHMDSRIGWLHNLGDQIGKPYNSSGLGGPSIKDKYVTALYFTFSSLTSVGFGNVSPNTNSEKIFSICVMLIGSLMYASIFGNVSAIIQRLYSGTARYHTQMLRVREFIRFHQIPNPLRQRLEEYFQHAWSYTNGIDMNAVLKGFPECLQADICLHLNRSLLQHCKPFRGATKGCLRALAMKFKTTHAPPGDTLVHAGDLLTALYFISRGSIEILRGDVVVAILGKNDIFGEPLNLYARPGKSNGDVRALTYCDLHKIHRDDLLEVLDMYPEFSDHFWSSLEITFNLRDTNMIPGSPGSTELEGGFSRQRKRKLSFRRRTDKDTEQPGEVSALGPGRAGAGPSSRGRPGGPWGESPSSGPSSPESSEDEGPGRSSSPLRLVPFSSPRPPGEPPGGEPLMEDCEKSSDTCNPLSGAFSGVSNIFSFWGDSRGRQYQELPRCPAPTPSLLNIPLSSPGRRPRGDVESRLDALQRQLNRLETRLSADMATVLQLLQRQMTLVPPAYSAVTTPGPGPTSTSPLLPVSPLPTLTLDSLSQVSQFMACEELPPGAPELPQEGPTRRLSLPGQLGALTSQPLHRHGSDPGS
Procedure, shortened: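 hERG inhibition measured by manual patch clamp.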

Calu-6 [4] = experiment: Antitumor activity against human Calu6 cells harboring KRAS Q61K mutant xenografted in nude rat assessed as tumor growth at 35 mg/kg, po administered daily for 18 days starting from day 13 post tumor implantation and measured on day 31 relative to control; format: functional
Procedure, shortened: (§2)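 Nude rats bearing Calu-6 (KRAS Q61K) human NSCLC xenografts received vehicle or drug p.o. daily at 15, 35, 75 or 150 mg/kg. Dosing began 13 days after tumor implantation and ran to day 31, i.e. 18 days of treatment. Tumor volumes were read out as %T/C or % regression versus vehicle on day 31. Body weight was also tracked.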

[5] = AUC (infinity) in dog at 0.4 mg/kg, po; format: ADME, organism-based, Canis lupus familiaris; design: dose 0.4 mg/kg, time infinity, route oral; conditions: in vivo
[6] = target: Epithelial discoidin domain-containing receptor 1 (Homo sapiens) (UniProt Q08345); experiment: Binding affinity to wild-type human partial length DDR1 (R565 to V876 residues) expressed in bacterial expression system at 1 uM by Kinomescan method relative to control
Epithelial discoidin domain-containing receptor 1 (Homo sapiens), sequence (Q08345 whole entry, the tested form may be a part): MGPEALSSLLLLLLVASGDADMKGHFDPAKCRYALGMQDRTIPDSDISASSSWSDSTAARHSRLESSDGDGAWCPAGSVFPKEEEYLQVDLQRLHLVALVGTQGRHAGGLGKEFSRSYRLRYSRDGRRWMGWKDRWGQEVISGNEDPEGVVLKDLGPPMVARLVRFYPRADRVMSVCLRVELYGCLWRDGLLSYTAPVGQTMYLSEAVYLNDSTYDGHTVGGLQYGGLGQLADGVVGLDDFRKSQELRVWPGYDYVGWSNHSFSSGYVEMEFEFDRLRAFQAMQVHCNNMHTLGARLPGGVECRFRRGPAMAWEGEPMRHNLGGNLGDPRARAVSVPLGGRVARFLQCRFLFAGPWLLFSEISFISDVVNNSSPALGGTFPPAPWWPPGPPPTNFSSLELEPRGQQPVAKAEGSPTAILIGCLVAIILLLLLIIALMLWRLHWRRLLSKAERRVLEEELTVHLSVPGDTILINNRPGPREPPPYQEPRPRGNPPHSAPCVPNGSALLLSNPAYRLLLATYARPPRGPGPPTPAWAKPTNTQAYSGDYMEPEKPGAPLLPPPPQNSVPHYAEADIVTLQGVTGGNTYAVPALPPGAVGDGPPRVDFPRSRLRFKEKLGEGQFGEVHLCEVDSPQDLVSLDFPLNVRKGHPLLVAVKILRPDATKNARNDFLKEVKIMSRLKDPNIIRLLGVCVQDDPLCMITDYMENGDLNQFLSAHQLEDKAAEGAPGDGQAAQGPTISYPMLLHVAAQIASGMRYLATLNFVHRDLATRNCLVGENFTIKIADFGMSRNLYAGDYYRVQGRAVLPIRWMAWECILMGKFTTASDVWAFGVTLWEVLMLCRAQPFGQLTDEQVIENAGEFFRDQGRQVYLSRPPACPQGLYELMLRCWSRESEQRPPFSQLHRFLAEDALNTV
Procedure, shortened: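 KINOMEscan competition binding panel of about 456 kinases, compound tested at 1 μM. Activity is given as % of control = [(test signal − positive control signal)/(negative control signal − positive control signal)] × 100.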

[7] = Solubility of compound in pH 6.8 Cl-free PBS buffer by shake-flask assay; format: physicochemical
Procedure, shortened: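 Shake-flask solubility measured in chloride-free PBS at pH 6.8.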

[8] = tested on: RAF proto-oncogene serine/threonine-protein kinase (Homo sapiens), P04049 [Y340E,Y341E]; experiment: Binding affinity to CRAF Y340E/Y341E mutant (unknown origin) assessed as dissociation half life by rapid dilution method
Procedure, shortened: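 Full-length CRAF carrying activating Y340E/Y341E was used in a kinase activity assay. Dissociation was measured by the rapid dilution method, and recovery of enzyme activity was followed over 6 hours of incubation. The dissociation half-life was derived from that recovery.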

[9] = Cmax in rat at 4 mg/kg, po; format: ADME, organism-based; design: dose 4 mg/kg, route oral; conditions: in vivo
Calu-6 [10] = experiment: Antitumor activity against human Calu6 cells harboring KRAS Q61K mutant xenografted in nude rat assessed as tumor regression at 150 mg/kg, po administered daily for 18 days starting from day 13 post tumor implantation and measured on day 31 relative to control; format: functional; procedure, shortened: as §2
[11] = Time of last measurable concentration in nude rat xenografted with human Calu6 cells harboring KRAS Q61K mutant at 15 mg/kg, po administered daily for 18 days starting from day 13 post tumor implantation and measured on day 31; format: ADME, organism-based; conditions: in vivo, 432 h; procedure, shortened: as §1
[12] = Time of last measurable concentration in nude rat xenografted with human Calu6 cells harboring KRAS Q61K mutant at 35 mg/kg, po administered daily for 18 days starting from day 13 post tumor implantation and measured on day 31; format: ADME, organism-based; conditions: in vivo, 432 h; procedure, shortened: as §1
[13] = Clearance in mouse at 2 mg/kg, iv or 4 mg/kg, po; format: ADME, organism-based; conditions: in vivo
[14] = Volume of distribution at steady state in dog at 0.2 mg/kg, iv or 0.4 mg/kg, po; format: ADME, organism-based, Canis lupus familiaris; conditions: in vivo, read-out: Vdss
[15] = AUC (0 to 24 hrs) in nude rat xenografted with human Calu6 cells harboring KRAS Q61K mutant at 150 mg/kg, po administered daily for 18 days starting from day 13 post tumor implantation and measured on day 31; format: ADME, organism-based; design: dose 150 mg/kg, time < 24 hr, route oral; conditions: in vivo
Procedure, shortened: (§3)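 Nude rats carrying Calu-6 (KRAS Q61K) NSCLC xenografts were dosed p.o. once daily at 15, 35, 75 or 150 mg/kg from day 13 to day 31 after implant. Plasma was collected after the last dose and drug concentration was measured. AUC and Cmax were calculated per dose on day 31.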

[16] = target: RAF proto-oncogene serine/threonine-protein kinase (Homo sapiens, UniProt P04049); experiment: Inhibition of CRAF in human Calu6 cells assessed as reduction MEK phosphorylation measured after 1 hr by sandwich ELISA; format: cell-based
[17] = Apparent permeability across basolateral to apical side in human Caco2 cells at pH 7.4 by LC/MS/MS analysis; format: ADME, cell-based; conditions: Caco-2, pH 7.4
Rattus norvegicus [18] = experiment: In vivo inhibition of CRAF in po dosed nude rat xenografted with human Calu6 cells harboring KRAS Q61K mutant assessed as reduction in tumor MEK phosphorylation administered as single dose measured after 1 to 48 hrs by sandwich ELISA; format: functional, organism-based
Procedure, shortened: (§4)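 Calu-6 (KRAS Q61K) xenograft-bearing nude rats were given a single oral dose of 15, 35, 75 or 150 mg/kg. Tumor and blood were sampled at 1, 4, 7, 24 and 48 h post-dose. Tumor pMEK was quantified by MSD immunoassay and expressed as percent pMEK. Free plasma exposure was determined in parallel.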

[19] = Clearance in rat at 2 mg/kg, iv or 4 mg/kg, po; format: ADME, organism-based; conditions: in vivo
Calu-6 [20] = experiment: Antitumor activity against human Calu6 cells harboring KRAS Q61K mutant xenografted in po dosed nude rat assessed as increase in tumor regression administered daily for 18 days starting from day 13 post tumor implantation and measured on day 31; format: functional, organism-based; procedure, shortened: as §2
Calu-6 [21] = experiment: Antitumor activity against human Calu6 cells harboring KRAS Q61K mutant xenografted in nude rat assessed as tumor regression at 75 mg/kg, po administered daily for 18 days starting from day 13 post tumor implantation and measured on day 31 relative to control; format: functional; procedure, shortened: as §2
[22] = Cmax in mouse at 4 mg/kg, po; format: ADME, organism-based; design: dose 4 mg/kg, route oral; conditions: in vivo
[23] = Cmax in nude rat xenografted with human Calu6 cells harboring KRAS Q61K mutant at 35 mg/kg, po administered daily for 18 days starting from day 13 post tumor implantation and measured on day 31; format: ADME, organism-based; design: dose 35 mg/kg, route oral; conditions: in vivo; procedure, shortened: as §3
[24] = Tmax in nude rat xenografted with human Calu6 cells harboring KRAS Q61K mutant at 35 mg/kg, po administered daily for 18 days starting from day 13 post tumor implantation and measured on day 31; format: ADME, organism-based; conditions: in vivo; procedure, shortened: as §1
Rattus norvegicus [25] = experiment: In vivo inhibition of CRAF in nude rat xenografted with human Calu6 cells harboring KRAS Q61K mutant assessed as reduction in tumor MEK phosphorylation at 150 mg/kg, po administered as single dose measured after 24 hrs by sandwich ELISA relative to control; format: functional; conditions: Calu-6, po; procedure, shortened: as §4
[26] = Protein binding in human plasma; format: ADME, cell-free; conditions: read-out: PPB (converted)
[27] = AUC (infinity) in mouse at 4 mg/kg, po; format: ADME, organism-based; design: dose 4 mg/kg, route oral, time infinity; conditions: in vivo
[28] = Oral bioavailability in rat at 4 mg/kg; format: ADME, organism-based; conditions: in vivo
[29] = Cmax in dog at 0.4 mg/kg, po; format: ADME, organism-based, Canis lupus familiaris; design: dose 0.4 mg/kg, route oral; conditions: in vivo
[30] = Oral bioavailability in dog at 0.4 mg/kg; format: ADME, organism-based, Canis lupus familiaris; conditions: in vivo
Calu-6 [31] = experiment: Antiproliferative activity against human Calu6 cells harboring KRAS Q61K mutant assessed as reduction in cell viability after 72 hrs by CellTiter-Glo assay; format: functional, cell-based; conditions: Calu-6, 72 h

Q: Which results are given for Cc1ccc(NC(=O)c2ccnc(C(F)(F)F)c2)cc1-c1cc(OCCO)nc(N2CCOCC2)c1 [NAPORAFENIB]?
A: Tmax [1]: 2 h; clearance [2]: 3.5 mL/min/kg; pIC50 [3]: < 5.00; T/C (Calu-6 [4]): 9%; AUC(0-inf) [5]: 3.1 µM·h; Activity [6]: > 99%; solubility thermodynamic [7]: 20 µM (≈ 10 µg/mL); T1/2 [8]: > 6.5 h; Cmax [9]: 500 nM; Activity (Calu-6 [10]): 56%; Tlast [11]: 24 h; Tlast [12]: 24 h; clearance [13]: 19 mL/min/kg; Vd [14]: 1.7 L/kg; AUC at 24 h [15]: 217 µM·h; pEC50 [16]: 7.30 to 7.85; Papp B→A [17]: 19 ×10⁻⁶ cm/s; inhibition (Rattus norvegicus [18]): Dose-dependent effect; clearance [19]: 31 mL/min/kg; Activity (Calu-6 [20]): Dose-dependent effect; Activity (Calu-6 [21]): 21%; Cmax [22]: 1600 nM; Cmax [23]: 2350 nM; Tmax [24]: 3 h; inhibition in vivo at 150 mg/kg (Rattus norvegicus [25]): 70%; fraction unbound [26]: 0.02; AUC(0-inf) [27]: 4.3 µM·h; bioavailability [28]: 38%; Cmax [29]: 400 nM; bioavailability [30]: 79%; pEC50 (Calu-6 [31]): 6.33 to 6.55
